The results in this text go back to ChEMBL document CHEMBL3734652, “Pyrrolo[3,4-c]pyridine-1,3(2H)-diones: A Novel Antimycobacterial Class Targeting Mycobacterial Respiration” (J Med Chem, 2015).

Usually MIC90 stands for an inhibitory concentration at the 90% level, which refers to growth in some studies and to a panel of isolates in others.

Values after ≈ are worked out from the molar mass of the structure shown. Some results are limits rather than exact numbers.

The test system of one experiment is Mycobacterium tuberculosis. Nature of the experiment: Antimicrobial activity against Mycobacterium tuberculosis deltacydKO mutant under GAST/Fe medium assessed as growth inhibition after 14 days by alamar blue assay. It counts as functional. The essentials:
(§1)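 Broth microdilution in GAST/Fe medium against fully virulent Mtb H37RvMa or its derived strains (cytochrome bd oxidase deletion ΔcydKO; qcrB Ala317Thr point mutant). Plates were incubated 14 days, growth was read by Alamar Blue, and MIC90 was taken as the potency value.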
On to `CCOC(=O)c1nc(C)c2c(c1N)C(=O)N(Cc1ccccc1)C2O` (configuration not stated), for which the MIC90 came out at 0.019 µM (≈ 0.00649 µg/mL).
As to `CCOC(=O)c1nc(C)c2c(c1N)C(=O)N(Cc1ccccc1)C2=O`, the MIC90 is 0.019 µM (≈ 0.00645 µg/mL).
On the same count and under the same terms, in the case of `COc1cccc(CN2C(=O)c3c(C)nc(-c4nc(C)no4)c(N)c3C2=O)c1` it was 0.039 µM (≈ 0.0148 µg/mL); in that of `Cc1noc(-c2nc(C)c3c(c2N)C(=O)N(Cc2cccc(Cl)c2)C3=O)n1`, below 0.019 µM.
On the same count and under the same terms, in the case of `Cc1nc(C(=O)OC2CC2)c(N)c2c1C(=O)N(Cc1ccccc1)C2=O` it was 0.039 µM (≈ 0.0137 µg/mL); in that of `Cc1noc(-c2nc(C)c3c(c2N)C(=O)N(Cc2cccc(OC(F)(F)F)c2)C3=O)n1`, below 0.019 µM.

A further experiment relates to Mycobacterium tuberculosis. The experiment can be described thus: Antimicrobial activity against Mycobacterium tuberculosis deltacydKO/A317T mutant under GAST/Fe medium assessed as growth inhibition after 14 days by alamar blue assay. It counts as functional. The essentials:
as §1
(In general: Alamar Blue is a resazurin reagent that responds to reducing activity.)
`CCOC(=O)c1nc(C)c2c(c1N)C(=O)N(Cc1ccccc1)C2O` (configuration not stated): the MIC90 is above 10 µM.
As for `CCOC(=O)c1nc(C)c2c(c1N)C(=O)N(Cc1ccccc1)C2=O`, the MIC90 is above 10 µM.
Still for that read-out and setting: the value for `COc1cccc(CN2C(=O)c3c(C)nc(-c4nc(C)no4)c(N)c3C2=O)c1` was above 10 µM; that for `Cc1noc(-c2nc(C)c3c(c2N)C(=O)N(Cc2cccc(Cl)c2)C3=O)n1` was above 10 µM; that for `Cc1nc(C(=O)OC2CC2)c(N)c2c1C(=O)N(Cc1ccccc1)C2=O` was above 10 µM.
The same measure, in the same setting: the value for `Cc1noc(-c2nc(C)c3c(c2N)C(=O)N(Cc2cccc(OC(F)(F)F)c2)C3=O)n1` was above 10 µM.
